These results are taken from ChEMBL document CHEMBL3286162, “Synthesis and anticancer activity of novel quinoline-docetaxel analogues” (Bioorg Med Chem Lett, 2014).

Assay [1] concerns MCF7. Nature of the assay: Antiproliferative against human MCF7 cells after 72 hrs by MTT assay. The format is functional, cell-based. Particulars: MCF7, 72 h. Put shortly: (§1)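 MTT cytotoxicity assay with 72 h continuous exposure of cells to test compounds, run alongside docetaxel as positive control. The panel comprised four parental human cancer lines (HeLa, A549, A2780, MCF-7) and two drug-resistant sublines (A2780-MDR, MCF-7-MDR).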
(Tetrazolium assays rely on reduction of a dye to a coloured formazan, in cell work by metabolically active cells.)

The test system of assay [2] is A549. The assay can be described thus: Antiproliferative against human A549 cells after 72 hrs by MTT assay. The format is functional, cell-based. Conditions: A549, 72 h. A digest of the protocol: as §1
Assay [3] relates to HeLa. The assay can be described thus: Antiproliferative against human HeLa cells after 72 hrs by MTT assay. The format is functional, cell-based. Put shortly: as §1
Assay [4] concerns A2780. The assay can be described thus: Antiproliferative against multidrug-resistant human A2780 cells after 72 hrs by MTT assay. The format is functional, cell-based. Conditions: A2780, 72 h. A digest of the protocol:
as §1

Assay [5] relates to A2780. Nature of the assay: Antiproliferative against human A2780 cells after 72 hrs by MTT assay. The format is functional, cell-based. Conditions: A2780, 72 h. Put shortly: as §1
Assay [6] relates to MCF7. Nature of the assay: Antiproliferative against multidrug-resistant human MCF7 cells after 72 hrs by MTT assay. The format is functional, cell-based. Conditions: MCF7, 72 h. Put shortly: as §1
Assay [7] deals with MCF7. The assay can be described thus: Ratio of docetaxel IC50 to compound IC50 for human MCF7 cells after 72 hrs by MTT assay. The format is functional.
Assay [8] deals with MCF7. The assay can be described thus: Ratio of docetaxel IC50 to compound IC50 for multidrug-resistant human MCF7 cells after 72 hrs by MTT assay. The format is functional.
Assay [9] deals with A549. The assay can be described thus: Ratio of docetaxel IC50 to compound IC50 for human A549 cells after 72 hrs by MTT assay. The format is functional.
The subject of assay [10] is A2780. The assay can be described thus: Ratio of docetaxel IC50 to compound IC50 for human A2780 cells after 72 hrs by MTT assay. The format is functional.
Assay [11] has as its system HeLa. The assay can be described thus: Ratio of docetaxel IC50 to compound IC50 for human HeLa cells after 72 hrs by MTT assay. The format is functional.

SMILES strings stand for the structures.

On to `CC(=O)O[C@@]12CO[C@@H]1C[C@H](O)[C@@]1(C)C(=O)[C@H](O)C3=C(C)[C@@H](OC(=O)[C@H](OC(=O)c4ccc5ccccc5n4)[C@@H](NC(=O)OC(C)(C)C)c4ccccc4)C[C@@](O)([C@@H](OC(=O)c4ccccc4)[C@H]21)C3(C)C`, for which the IC50 (usually the concentration at which inhibition is half-maximal) in the assay on MCF7 [1] turned out to be 0.0264 µM; in the assay on A549 [2] it was 0.0382 µM; with HeLa [3], 0.0307 µM; in the assay with A2780 [4] it was 0.0332 µM; in the assay on A2780 [5], 0.035 µM; in the assay with MCF7 [6], 0.0093 µM.
For `CC(=O)O[C@@]12CO[C@@H]1C[C@H](O)[C@@]1(C)C(=O)[C@H](O)C3=C(C)[C@@H](OC(=O)[C@H](OC(=O)c4cnc5ccccc5c4)[C@@H](NC(=O)OC(C)(C)C)c4ccccc4)C[C@@](O)([C@@H](OC(=O)c4ccccc4)[C@H]21)C3(C)C`, the “Ratio IC50” value with MCF7 [7] was found to be 2. The concentration for half-maximal inhibition (IC50) in the assay with MCF7 [1] was determined as 0.0178 µM; in the assay with A549 [2] it was 0.0412 µM; in the assay with HeLa [3], 0.041 µM; in the assay with A2780 [4] it was 0.0349 µM; in the assay with A2780 [5], 0.0448 µM; in the assay on MCF7 [6] it was 0.0363 µM.
Turning to `CC(=O)O[C@@]12CO[C@@H]1C[C@H](O)[C@@]1(C)C(=O)[C@H](O)C3=C(C)[C@@H](OC(=O)[C@H](OC(=O)c4ccc5ncccc5c4)[C@@H](NC(=O)OC(C)(C)C)c4ccccc4)C[C@@](O)([C@@H](OC(=O)c4ccccc4)[C@H]21)C3(C)C`, the IC50 in the assay on MCF7 [1] was 0.0307 µM; in the assay with A549 [2], 0.0388 µM; with HeLa [3], 0.0346 µM; in the assay with A2780 [4], 0.0302 µM; with A2780 [5] it was 0.0231 µM; in the assay on MCF7 [6], 0.0088 µM. The “Ratio IC50” value with MCF7 [8] was found to be 20.
Consider `CC(=O)O[C@@]12CO[C@@H]1C[C@H](O)[C@@]1(C)C(=O)[C@H](O)C3=C(C)[C@@H](OC(=O)[C@H](OC(=O)c4nccc5ccccc45)[C@@H](NC(=O)OC(C)(C)C)c4ccccc4)C[C@@](O)([C@@H](OC(=O)c4ccccc4)[C@H]21)C3(C)C`, for which the IC50 with MCF7 [1] stood at 0.0168 µM; in the assay on A549 [2] it was 0.0281 µM; in the assay with HeLa [3], 0.0332 µM; in the assay on A2780 [4] it was 0.0122 µM; with A2780 [5], 0.0493 µM; with MCF7 [6] it was 0.0178 µM.
For the molecule `COc1cc(C(=O)O[C@@H](C(=O)O[C@H]2C[C@@]3(O)[C@@H](OC(=O)c4ccccc4)[C@@H]4[C@]5(OC(C)=O)CO[C@@H]5C[C@H](O)[C@@]4(C)C(=O)[C@H](O)C(=C2C)C3(C)C)[C@@H](NC(=O)OC(C)(C)C)c2ccccc2)nc2ccccc12`, the “Ratio IC50” value in the assay with MCF7 [7] was 2. The IC50 with MCF7 [1] turned out to be 0.0128 µM; with A549 [2] it was 0.0334 µM; in the assay with HeLa [3], 0.039 µM; in the assay with A2780 [4] it was 0.0439 µM; with A2780 [5], 0.0329 µM; in the assay on MCF7 [6], 0.0256 µM.
For `CC(=O)O[C@@]12CO[C@@H]1C[C@H](O)[C@@]1(C)C(=O)[C@H](O)C3=C(C)[C@@H](OC(=O)[C@H](OC(=O)c4cc(-c5ccccc5)nc5ccccc45)[C@@H](NC(=O)OC(C)(C)C)c4ccccc4)C[C@@](O)([C@@H](OC(=O)c4ccccc4)[C@H]21)C3(C)C`, the IC50 with MCF7 [1] was found to be 0.0398 µM; with A549 [2] it was 0.016 µM; with HeLa [3] it was 0.0193 µM; with A2780 [4], 0.0325 µM; in the assay on A2780 [5] it was 0.0416 µM; in the assay with MCF7 [6], 0.0284 µM. Also, the “Ratio IC50” value with A549 [9] was found to be 2.
For the molecule `CC(=O)O[C@@]12CO[C@@H]1C[C@H](O)[C@@]1(C)C(=O)[C@H](O)C3=C(C)[C@@H](OC(=O)[C@H](OC(=O)c4cn(C5CC5)c5cc(Cl)c(F)cc5c4=O)[C@@H](NC(=O)OC(C)(C)C)c4ccccc4)C[C@@](O)([C@@H](OC(=O)c4ccccc4)[C@H]21)C3(C)C`, the IC50 in the assay with MCF7 [1] was 0.042 µM; in the assay on A549 [2], 0.0385 µM; in the assay on HeLa [3], 0.0326 µM; in the assay with A2780 [4], 0.0297 µM; with A2780 [5], 0.0453 µM; in the assay on MCF7 [6] it was 0.0212 µM.
On to `CC(=O)O[C@H]1C(=O)[C@@]2(C)[C@H]([C@H](OC(=O)c3ccccc3)[C@]3(O)C[C@H](OC(=O)[C@H](OC(=O)c4ccc5ccccc5n4)[C@@H](NC(=O)OC(C)(C)C)c4ccccc4)C(C)=C1C3(C)C)[C@]1(OC(C)=O)CO[C@@H]1C[C@@H]2O`, for which the IC50 in the assay with MCF7 [1] amounted to 0.0373 µM; in the assay with A549 [2] it was 0.0271 µM; with HeLa [3], 0.0199 µM; with A2780 [4], 0.0298 µM; in the assay on A2780 [5], 0.0457 µM; with MCF7 [6], 0.0241 µM.
Take `CC(=O)O[C@H]1C(=O)[C@@]2(C)[C@H]([C@H](OC(=O)c3ccccc3)[C@]3(O)C[C@H](OC(=O)[C@H](OC(=O)c4cnc5ccccc5c4)[C@@H](NC(=O)OC(C)(C)C)c4ccccc4)C(C)=C1C3(C)C)[C@]1(OC(C)=O)CO[C@@H]1C[C@@H]2O`: the half-inhibitory concentration (IC50) in the assay with MCF7 [1] amounted to 0.0433 µM; in the assay on A549 [2] it was 0.041 µM; in the assay with HeLa [3], 0.0363 µM; in the assay with A2780 [4], 0.029 µM; in the assay on A2780 [5], 0.0342 µM; in the assay with MCF7 [6], 0.0378 µM.
As for `CC(=O)O[C@H]1C(=O)[C@@]2(C)[C@H]([C@H](OC(=O)c3ccccc3)[C@]3(O)C[C@H](OC(=O)[C@H](OC(=O)c4ccc5ncccc5c4)[C@@H](NC(=O)OC(C)(C)C)c4ccccc4)C(C)=C1C3(C)C)[C@]1(OC(C)=O)CO[C@@H]1C[C@@H]2O`, the IC50 with MCF7 [1] is 0.0298 µM; with A549 [2], 0.0284 µM; in the assay with HeLa [3], 0.0185 µM; in the assay with A2780 [4] it was 0.0351 µM; in the assay on A2780 [5] it was 0.0163 µM; in the assay with MCF7 [6], 0.0357 µM. For the same molecule, the “Ratio IC50” value in the assay with A2780 [10] was 2.
Consider `CC(=O)O[C@H]1C(=O)[C@@]2(C)[C@H]([C@H](OC(=O)c3ccccc3)[C@]3(O)C[C@H](OC(=O)[C@H](OC(=O)c4nccc5ccccc45)[C@@H](NC(=O)OC(C)(C)C)c4ccccc4)C(C)=C1C3(C)C)[C@]1(OC(C)=O)CO[C@@H]1C[C@@H]2O`, for which the IC50 turned out to be 0.0266 µM in the assay with MCF7 [1]; 0.0353 µM in the assay on A549 [2]; 0.0412 µM in the assay with HeLa [3]; 0.0186 µM in the assay on A2780 [4]; 0.0169 µM with A2780 [5]; 0.0459 µM in the assay with MCF7 [6]. The “Ratio IC50” value in the assay with A2780 [10] turned out to be 2.
For `COc1cc(C(=O)O[C@@H](C(=O)O[C@H]2C[C@@]3(O)[C@@H](OC(=O)c4ccccc4)[C@@H]4[C@]5(OC(C)=O)CO[C@@H]5C[C@H](O)[C@@]4(C)C(=O)[C@H](OC(C)=O)C(=C2C)C3(C)C)[C@@H](NC(=O)OC(C)(C)C)c2ccccc2)nc2ccccc12`, the concentration for half-maximal inhibition (IC50) in the assay on MCF7 [1] stood at 0.0476 µM; with A549 [2], 0.0323 µM; in the assay on HeLa [3], 0.0349 µM; in the assay with A2780 [4], 0.0213 µM; in the assay with A2780 [5] it was 0.0301 µM; with MCF7 [6], 0.0182 µM.
For `CC(=O)O[C@H]1C(=O)[C@@]2(C)[C@H]([C@H](OC(=O)c3ccccc3)[C@]3(O)C[C@H](OC(=O)[C@H](OC(=O)c4cc(-c5ccccc5)nc5ccccc45)[C@@H](NC(=O)OC(C)(C)C)c4ccccc4)C(C)=C1C3(C)C)[C@]1(OC(C)=O)CO[C@@H]1C[C@@H]2O`, the IC50 in the assay with MCF7 [1] was determined as 0.0314 µM; in the assay on A549 [2], 0.0425 µM; in the assay on HeLa [3], 0.0118 µM; in the assay with A2780 [4], 0.0498 µM; in the assay on A2780 [5] it was 0.0282 µM; with MCF7 [6], 0.0183 µM. Also, the “Ratio IC50” value with HeLa [11] is recorded as 5.
Regarding `CC(=O)O[C@H]1C(=O)[C@@]2(C)[C@H]([C@H](OC(=O)c3ccccc3)[C@]3(O)C[C@H](OC(=O)[C@H](OC(=O)c4cn(C5CC5)c5cc(Cl)c(F)cc5c4=O)[C@@H](NC(=O)OC(C)(C)C)c4ccccc4)C(C)=C1C3(C)C)[C@]1(OC(C)=O)CO[C@@H]1C[C@@H]2O`, the IC50 with MCF7 [1] stood at 0.0302 µM; in the assay on A549 [2], 0.0288 µM; in the assay on HeLa [3], 0.0253 µM; with A2780 [4] it was 0.0345 µM; with A2780 [5], 0.0398 µM; in the assay with MCF7 [6], 0.0389 µM.
For `CC(=O)O[C@@]12CO[C@@H]1C[C@H](O)[C@@]1(C)C(=O)[C@H](O)C3=C(C)[C@@H](OC(=O)[C@H](O)[C@@H](NC(=O)OC(C)(C)C)c4ccccc4)C[C@@](O)([C@@H](OC(=O)c4ccccc4)[C@H]21)C3(C)C` [DOCETAXEL], the 50% inhibitory concentration (IC50) in the assay on MCF7 [1] was found to be 0.0385 µM; in the assay with A549 [2] it was 0.0352 µM; with HeLa [3] it was 0.0501 µM; with A2780 [4], 0.126 µM; with A2780 [5], 0.033 µM; in the assay on MCF7 [6], 0.18 µM.
